This is an account of results in paper PMC6263940 (Nature chemical biology, 2018).

Experiment [1] deals with T1, ABHD12 (Homo sapiens, UniProt Q8N2K0).
T1 sequence (Q8N2K0 1-398): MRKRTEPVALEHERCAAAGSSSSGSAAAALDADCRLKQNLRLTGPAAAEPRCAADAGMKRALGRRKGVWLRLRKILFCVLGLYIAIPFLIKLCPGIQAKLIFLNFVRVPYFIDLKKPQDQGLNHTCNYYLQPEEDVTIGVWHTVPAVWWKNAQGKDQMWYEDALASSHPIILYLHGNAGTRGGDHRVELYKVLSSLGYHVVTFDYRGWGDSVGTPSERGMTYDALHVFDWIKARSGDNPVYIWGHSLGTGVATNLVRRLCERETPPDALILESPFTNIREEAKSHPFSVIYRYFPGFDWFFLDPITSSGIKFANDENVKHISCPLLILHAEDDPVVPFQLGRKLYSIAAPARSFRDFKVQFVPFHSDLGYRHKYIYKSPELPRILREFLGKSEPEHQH
Briefly: In situ treatment of THP-1 cells, competitive gel-based ABPP with JJH350 probe. Particulars: 1 μM, 4 h in situ. The experiment is classed as cell-based. In short, it runs like this: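 Whole THP-1 cells exposed to test compound or DMSO for 4 h at 37 °C, 5% CO₂, then washed twice with ice-cold DPBS. Proteome (1 mg/mL) labelled with JJH350 (2 μM final, 45 min, 37 °C), clicked by CuAAC and resolved on gel. ABHD12 band intensity is expressed relative to the control-treated sample, set to 100%.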

In another experiment the test system is LCMV clone 13. Particulars: mouse, in vivo.
The next experiment deals with T2, PLA2G6 (Mus musculus, UniProt P97819).
T2 sequence (P97819 1-807): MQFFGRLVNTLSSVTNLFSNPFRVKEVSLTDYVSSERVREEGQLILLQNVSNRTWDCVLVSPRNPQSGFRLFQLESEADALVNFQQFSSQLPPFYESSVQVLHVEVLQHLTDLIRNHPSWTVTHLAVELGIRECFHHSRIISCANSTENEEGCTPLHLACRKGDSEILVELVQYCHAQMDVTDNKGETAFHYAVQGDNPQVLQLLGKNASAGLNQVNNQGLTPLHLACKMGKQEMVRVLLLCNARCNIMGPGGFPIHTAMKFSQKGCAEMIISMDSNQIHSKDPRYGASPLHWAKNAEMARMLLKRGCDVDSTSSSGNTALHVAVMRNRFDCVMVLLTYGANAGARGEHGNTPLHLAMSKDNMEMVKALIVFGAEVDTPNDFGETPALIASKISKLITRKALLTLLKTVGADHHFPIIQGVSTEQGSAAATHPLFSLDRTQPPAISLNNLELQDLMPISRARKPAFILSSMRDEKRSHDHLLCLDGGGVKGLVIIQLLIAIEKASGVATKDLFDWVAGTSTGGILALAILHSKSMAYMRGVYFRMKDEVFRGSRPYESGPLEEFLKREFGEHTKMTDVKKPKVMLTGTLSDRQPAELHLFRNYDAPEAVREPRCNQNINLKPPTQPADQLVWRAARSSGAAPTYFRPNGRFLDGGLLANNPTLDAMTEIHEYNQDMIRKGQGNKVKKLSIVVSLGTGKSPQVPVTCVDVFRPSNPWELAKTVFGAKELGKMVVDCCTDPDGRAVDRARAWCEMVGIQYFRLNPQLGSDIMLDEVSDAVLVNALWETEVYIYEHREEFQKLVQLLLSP
The experiment can be described thus: Quantitative MS-ABPP of brain membrane proteome from treated mice: PLA2G6. The class given is in vivo. Particulars: 30 mg/kg, i.p., 4 h. Put shortly: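 Mice dosed i.p. with test compound (30 mg/kg) or vehicle and killed after 4 h (isoflurane, then cervical dislocation). Brain membrane serine hydrolase activities quantified by MS-based ABPP. Each protein's value is the mean of median peptide ratios (treated vs vehicle) ± SEM, from n = 4 or 3 independent samples per compound.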

Experiment [2] concerns the target T3, serine hydrolases in THP-1 cells (Homo sapiens, UniProt P08910).
T3 sequence (P08910 1-425): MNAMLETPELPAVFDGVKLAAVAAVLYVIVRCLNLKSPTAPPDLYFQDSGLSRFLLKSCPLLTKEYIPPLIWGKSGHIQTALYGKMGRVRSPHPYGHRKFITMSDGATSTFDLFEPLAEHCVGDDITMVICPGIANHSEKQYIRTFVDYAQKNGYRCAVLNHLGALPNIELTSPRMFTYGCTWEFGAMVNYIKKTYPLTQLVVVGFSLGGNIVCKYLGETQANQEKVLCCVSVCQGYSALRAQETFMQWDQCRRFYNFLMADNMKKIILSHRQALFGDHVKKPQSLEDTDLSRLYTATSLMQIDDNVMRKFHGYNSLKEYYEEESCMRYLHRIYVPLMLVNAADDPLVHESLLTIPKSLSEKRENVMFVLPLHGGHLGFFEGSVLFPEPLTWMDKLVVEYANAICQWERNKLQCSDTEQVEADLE
Briefly: ABPP-SILAC. The class given is cell-based.

The test system of experiment [3] is serine hydrolases in THP-1 cells. The experiment can be described thus: ABPP-SILAC. The experiment is classed as cell-based, human. Particulars: 1 μM, 4 h, THP-1 cells.
A further experiment deals with THP-1 cells. The experiment can be described thus: Targeted LC-MS of. The class given is cell-based, human. Particulars: 4 h. Put shortly:
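THP-1 cells (6 million in 10 mL) incubated with test compound or DMSO for 4 h at 37 °C, 5% CO₂. Cells washed twice with ice-cold DPBS and stored at −80 °C, then analysed by targeted LC-MS metabolomics for lyso-PS and PS species.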

For experiment [4], the target named is T4, ABHD12 (Mus musculus, UniProt Q99LR1).
T4 sequence (Q99LR1 1-398): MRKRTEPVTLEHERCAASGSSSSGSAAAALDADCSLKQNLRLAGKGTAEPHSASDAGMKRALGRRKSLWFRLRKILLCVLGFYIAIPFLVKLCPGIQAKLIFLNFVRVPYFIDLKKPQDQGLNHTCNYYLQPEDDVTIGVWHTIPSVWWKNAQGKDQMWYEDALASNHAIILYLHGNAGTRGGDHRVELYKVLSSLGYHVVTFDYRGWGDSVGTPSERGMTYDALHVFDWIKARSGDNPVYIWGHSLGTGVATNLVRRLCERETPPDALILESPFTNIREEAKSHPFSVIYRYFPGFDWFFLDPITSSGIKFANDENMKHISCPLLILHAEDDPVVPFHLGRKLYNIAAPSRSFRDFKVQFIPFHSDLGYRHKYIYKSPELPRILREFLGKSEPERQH
Briefly: Lyso-PS hydrolysis assay with membrane lysates of ABHD12-transfected cells. The class given is biochemical. In short, it runs like this: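 Membrane lysate of ABHD12-transfected cells in DPBS incubated with 17:1 lyso-PS (100 μM final) for 20 min at 37 °C. Quenched in 2:1 CHCl₃/MeOH with 15:0 FFA internal standard. Activity is the LC-MS 17:1 FFA/15:0 FFA peak-area ratio minus mock-transfected membrane activity. IC50 fitted as log(inhibitor) vs normalized response.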

Consider `FC(F)(F)Oc1ccc(Oc2ccnc(N3CCC(NC(=S)Nc4cccnc4)CC3)c2Cl)c(Cl)c1` [DO264, N-3-pyridyl-N’-(1-[3-chloro-4-{2-chloro-4-(trifluoromethoxy)phenoxy}pyridine-2-yl]piperidin-4-yl)thiourea], for which the “ABHD12 activity in THP-1 cells by competitive gel-based ABPP (in words)” value at ABHD12 [1] is listed as “complete blockade”. Also, in the experiment with LCMV clone 13, the “pathological response to Cl13 infection, in comparison to (S)-DO271” value was “heightened pathology”; the “pro-inflammatory chemokines in BALF compared to control group” value is on record as “increases”; the “total protein in bronchoalveolar lavage fluid (BALF) compared to control group” value is given as “increases”. Besides, the “fraction of treated ABHD12(−/−) mice that died prior to sacrifice at day 10” value in the experiment on LCMV clone 13 (ip, 30 mg/kg) was 30-40%. For the same molecule, the “reduction in PLA2G6 activity in treated mice” value on PLA2G6 is 40-50%. Besides, the “inhibition of human ABHD2 in situ” value in experiment [2] is listed as “did not inhibit”. In experiment [3], the “effect on activity of other serine hydrolases” value was “without affecting the activity of other serine hydrolases”. Moreover, in the experiment with THP-1 cells (0.001-1 μM), the “20:4 PS lipids of THP-1 cells” value is given as “concentration-dependent increase”. The “lyso-PS content of THP-1 cells” value in the experiment with THP-1 cells (DO264 0.001-1 μM, (S)-DO271 1 μM) is on record as “substantial elevations”. Also, the “time dependence of ABHD12 inhibition” value on ABHD12 [4] (30-45 min or no preincubation, ABHD12-transfected HEK293T lysate 0.2 mg/mL) is “did not show time-dependent inhibition”. Further, the “ABHD12 activity after dilution of inhibitor-treated lysates” value on ABHD12 [4] (ABHD12-transfected HEK293T lysates, preincubated 20 min, diluted five-fold) is on record as “recovery of ABHD12 activity”.
